Experimental data reported in ChEMBL document CHEMBL1154601, “A new series of amodiaquine analogues modified in the basic side chain with in vitro antileishmanial and antiplasmodial activity” (Eur J Med Chem, 2009).

Assays:
Leishmania donovani = assay: Antileishmanial activity against Leishmania donovani MHOM/ET/ 67/HU3 amastigote infected in CD1 mouse peritoneal exudate macrophages assessed as parasite growth inhibition after 5 days by Giemsa staining; type: functional, organism-based; conditions: MHOM/ET/ 67/HU3, 120 h
Method in brief: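 Macrophages from starch-induced peritoneal exudate, harvested after 24 h, held 24 h in RPMI 1640 + 10% HIFCS at 37°C, 5% CO2. Infected with hamster-spleen-derived amastigotes at 5 parasites:1 macrophage, then 24 h later drug applied for 5 days, overlay renewed day 3. Top concentration 30 µg/mL, quadruplicates. Methanol fixation, microscopic scoring. IC50 by sigmoidal regression, mean of at least three determinations.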

KB = assay: Cytotoxicity against human KB cells after 72 hrs by Alamar blue assay; type: cell-based
Method in brief: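 Monolayers grown in RPMI 1640 + 10% heat-inactivated FCS at 37°C, 5% CO2. After 72 h compound exposure, Alamar Blue added and incubated a further 2-4 h. Fluorescence read at 530/580 nm, cut-off 550 nm. Podophyllotoxin served as positive control. IC50 is the concentration killing 50% of cells.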

Plasmodium falciparum [1] = assay: Antimalarial activity against chloroquine-susceptible Plasmodium falciparum 3D7 assessed as inhibition of parasite growth after 48 hrs by [3H]hypoxanthine reuptake assay; type: functional, organism-based
Method in brief: (§1)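 Synchronised ring-stage cultures at 1% parasitemia, 5% hematocrit, in RPMI 1640 at 37°C, 5% CO2; top final test concentration 30 µg/mL. After 24 h, (3H)-hypoxanthine (0.2 µCi/well) was added, followed by a further 48 h incubation. Plates were freeze/thawed and harvested, and uptake was counted by scintillation. IC50 came from sigmoidal regression as the mean of at least three determinations.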

Plasmodium falciparum [2] = assay: Antimalarial activity against chloroquine-resistant Plasmodium falciparum K1 assessed as inhibition of parasite growth after 48 hrs by [3H]hypoxanthine reuptake assay; type: functional, organism-based; method in brief: as §1

SMILES | IC50 (Leishmania donovani) [nM] | IC50 (KB) [nM] | IC50 (Plasmodium falciparum [1]) [nM] | IC50 (Plasmodium falciparum [2]) [nM]
CCN(CCNC(=O)OC(C)(C)C)Cc1cc(Nc2ccnc3cc(Cl)ccc23)ccc1O | 8770 | 8810 | 2.12 | 2.12
Oc1ccc(Nc2ccnc3cc(Cl)ccc23)cc1CN1CCN(c2nc3ccccc3[nH]2)CC1 | 1870 | 2440 | 3.08 | 1.54
Oc1ccc(Nc2ccnc3cc(Cl)ccc23)cc1CN1CCN(c2nc3ccccc3o2)CC1 | 14600 | 8020 | 1.68 | 387
CCN(CCN/C(=N/C(=O)c1ccccc1)Oc1ccccc1)Cc1cc(Nc2ccnc3cc(Cl)ccc23)ccc1O | 2860 | 10200 | 6.73 | 10.1
Oc1ccc(Nc2ccnc3cc(Cl)ccc23)cc1CN1CCN(c2ncccn2)CC1 | 7210 | 8030 |  | 
CCN(CCNC(=O)Nc1ccccc1)Cc1cc(Nc2ccnc3cc(Cl)ccc23)ccc1O | 1830 | 5330 | 8.22 | 238
CCN(CCNC(=N)c1ccccc1)Cc1cc(Nc2ccnc3cc(Cl)ccc23)ccc1O | 7100 | 5340 | 48.4 | 290
Oc1ccc(Nc2ccnc3cc(Cl)ccc23)cc1CCl | > 83500 | 25600 | 695 | 557
CCN(CCNC(=S)Nc1ccccc1)Cc1cc(Nc2ccnc3cc(Cl)ccc23)ccc1O | 2050 | 8460 | 1.63 | 6.5
Oc1ccc(Nc2ccnc3cc(Cl)ccc23)cc1CN1CCNCC1 | 2290 | 11800 | 18.8 | 225
CCN(CCNC(=O)[C@@H](N)CC(C)C)Cc1cc(Nc2ccnc3cc(Cl)ccc23)ccc1O | 4690 | 22300 | 22.6 | 14300
Oc1ccc(Nc2ccnc3cc(Cl)ccc23)cc1CN1CCN(c2nc3ccccc3s2)CC1 | 12900 | 45200 | 14.6 | 1480
CCN(CCNC(=O)[C@H](C)N)Cc1cc(Nc2ccnc3cc(Cl)ccc23)ccc1O | 5150 | 10400 | 12.2 | 14100
OCc1cc(Nc2ccnc3cc(Cl)ccc23)ccc1O | > 89000 | 198000 | 712 | 1420
CCN(CCN)Cc1cc(Nc2ccnc3cc(Cl)ccc23)ccc1O | 5650 | 25600 | 5.47 | 5.47
C[C@H]1[C@H](OC(=O)CCC(=O)O)O[C@@H]2O[C@@]3(C)CC[C@H]4[C@H](C)CC[C@@H]1[C@@]24OO3 [ARTESUNATE] |  |  |  | 2.46
Oc1ccc(Nc2ccnc3cc(Cl)ccc23)cc1CN1CCN(c2cccs2)CC1 | 9140 | 50400 | 2.22 | 
CCN(CCNC(=O)[C@@H](N)[C@@H](C)O)Cc1cc(Nc2ccnc3cc(Cl)ccc23)ccc1O | 15300 | 54400 | 47 | 14100
CCN(CC)Cc1cc(Nc2ccnc3cc(Cl)ccc23)ccc1O | 1400 | 90000 | 2.15 | 8.61
CCOC(=O)N1CCN(Cc2cc(Nc3ccnc4cc(Cl)ccc34)ccc2O)CC1 | 14900 | 11400 | 5.28 | 7.04
Oc1ccc(Nc2ccnc3cc(Cl)ccc23)cc1CN1CCN(c2ccccc2)CC1 | 9680 | 8630 | 3.52 | 1.8
Oc1ccc(Nc2ccnc3cc(Cl)ccc23)cc1CN1CCN(c2ccccn2)CC1 | 6710 | 16100 | 0.323 | 1.4
Oc1ccc(Nc2ccnc3cc(Cl)ccc23)cc1CN1CCN(c2nccs2)CC1 | 17700 | 5020 | 0.67 | 0.42
CCN(CCNC(=N)Nc1ccccc1)Cc1cc(Nc2ccnc3cc(Cl)ccc23)ccc1O | 11700 | 9030 | 126 | 12100
